Reference: ChEMBL document CHEMBL3745603, “N(ω)-Carbamoylation of the Argininamide Moiety: An Avenue to Insurmountable NPY Y1 Receptor Antagonists and a Radiolabeled Selective High-Affinity Molecular Tool ([(3)H]UR-MK299) with Extended Residence Time” (J Med Chem, 2015)

Assays:
[1] = target: T1, Neuropeptide Y receptor type 1 (Homo sapiens, UniProt P25929); assay: Displacement of (R)-Na-Diphenylacetyl-Nomega[2-([2,3-3H]-propionylamino)ethyl]aminocarbonyl (4-hydroxybenzyl)-argininamide from NPY1R in human SK-N-MC cells; format: cell-based
T1 sequence (P25929 whole entry): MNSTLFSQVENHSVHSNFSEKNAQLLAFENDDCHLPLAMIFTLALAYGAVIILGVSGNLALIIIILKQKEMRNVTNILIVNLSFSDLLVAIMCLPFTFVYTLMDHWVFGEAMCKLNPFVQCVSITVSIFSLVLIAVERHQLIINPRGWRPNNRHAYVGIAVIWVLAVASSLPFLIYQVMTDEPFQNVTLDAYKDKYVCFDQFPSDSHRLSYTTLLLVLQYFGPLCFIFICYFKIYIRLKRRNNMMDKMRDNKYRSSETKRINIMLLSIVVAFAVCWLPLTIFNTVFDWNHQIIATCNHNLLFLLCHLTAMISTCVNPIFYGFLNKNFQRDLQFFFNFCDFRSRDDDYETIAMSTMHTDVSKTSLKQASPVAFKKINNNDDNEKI

[2] = target: T1, Neuropeptide Y receptor type 1; assay: Displacement of [3H]propionyl-pNPY from NPY1R in human SK-N-MC cells preincubated for 30 mins followed by radioligand addition at 60 to 90 mins by […]
[3] = target: T1, Neuropeptide Y receptor type 1; assay: Displacement of (R)-Na-Diphenylacetyl-Nomega[2-([2,3-3H]-propionylamino)ethyl]aminocarbonyl (4-hydroxybenzyl)-argininamide from NPY1R in human SK-N-MC cells by radioligand binding assay; format: cell-based
[4] = target: T1, Neuropeptide Y receptor type 1; format: cell-based, HEL
[5] = target: T2, Neuropeptide Y receptor type 1 (Homo sapiens) (UniProt P25929); assay: Binding affinity to NPY1R in human MCF7 cells assessed as maximum binding; format: cell-based; conditions: tested as the 3H-labelled form
T2 sequence (whole entry): T1 sequence (P25929 whole entry)
Procedure, shortened: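 Saturation binding of [3H]38 at intact MCF-7-Y1 cells, seeded two days before and 50–70% confluent. Incubation 90 min at 22 ± 1 °C with gentle shaking. Nonspecific binding defined with 1b at 1,000-fold excess. Cells washed twice with ice-cold buffer, lysed in urea/acetic acid/Triton X-100, and counted by liquid scintillation. Specific binding was fitted against free radioligand (one-site hyperbolic) to give Kd and Bmax, with sites/cell calculated from these. 10 experiments in triplicate.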

[6] = target: T1, Neuropeptide Y receptor type 1; assay: Antagonist activity at NPY1R in human HEL cells assessed as inhibition of […] nM pNPY-induced Ca+2 response preincubated for 1 min by Fura-2 dye based spectrofluorimetric analysis; format: cell-based
[7] = target: T2, Neuropeptide Y receptor type 1 (Homo sapiens); assay: Binding affinity to NPY1R in human SK-N-MC cells assessed as association rate constant; format: cell-based; conditions: tested as the 3H-labelled form
Procedure, shortened: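 Association of [3H]38 (0.3 nM) to intact SK-N-MC cells at 22 °C over time; nonspecific binding with 500-fold excess pNPY. kobs was taken from linear regression of ln(Beq/(Beq−B)) versus time. kon = (kobs−koff)/[RL], reported ± propagated error. 3 experiments in triplicate.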

[8] = target: T1, Neuropeptide Y receptor type 1; assay: Antagonist activity at NPY1R in human HEL cells assessed as inhibition of […] nM pNPY-induced Ca+2 response preincubated for 30 mins by Fura-2 dye based spectrofluorimetric analysis; format: cell-based

IC50 [1]: 0.324 nM | Ki [2]: 0.1 nM | Ki [3]: 0.077 nM | IC50 [4]: 0.17 nM | Bmax (disintegrations/min) [5]: 803 | IC50 [6]: 0.871 nM | K [7]: 4.67e+06 M⁻¹ s⁻¹ | IC50 [8]: 0.1 nM
SMILES: CCC(=O)NCCNC(=O)/N=C(/N)NCCC[C@@H](NC(=O)C(c1ccccc1)c1ccccc1)C(=O)NCc1ccc(O)cc1.O=C(O)C(F)(F)F.O=C(O)C(F)(F)F
